The source made the active and inactive calls. The rule behind the calls is not given here.
Experiments:
[1] = molecular target: T1, L-lactate dehydrogenase A chain (Homo sapiens, UniProt P00338); experiment: Inhibition of LDHA in human MIA PaCa-2 cells assessed as decrease in lactate production incubated for 2 hrs by lactate oxidase-coupled fluorescence based assay; format: cell-based
[2] = molecular target: T1, L-lactate dehydrogenase A chain; experiment: Inhibition of GS[HiBiT]GS-tagged LDHA (unknown origin) expressed in HEK-293T cells measured after 1 hr by […]; format: cell-based
Method in brief: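 HEK293T cells were transiently transfected for 24 h with CMV-driven LDHA carrying a C-terminal GS[HiBiT]GS tag, then reseeded at 2500 cells/well in DPBS with Ca/Mg and 1 g/L glucose. […] Cells were lysed with NP40, and 11S (100 nM final) plus furimazine was added.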

[3] = molecular target: T1, L-lactate dehydrogenase A chain; experiment: Inhibition of recombinant human LDHA using sodium pyruvate as substrate preincubated for 5 mins followed by diaphorase/resazurin addition and measured after 20 mins by fluorescence based assay
Sus scrofa = organism: Sus scrofa; experiment: Inhibition of porcine heart MDH using malic acid as substrate preincubated for 10 mins followed by substrate addition and measured after 5 mins by resazurin based fluorescence based assay; settings: time 15.0 min
A673 = experiment: Cytotoxicity against human A673 cells assessed as reduction in cell viability after 48 hrs by CellTiter-Glo assay; format: functional, cell-based; settings: A673, 48 h
[4] = molecular target: L-lactate dehydrogenase B chain (Homo sapiens) (UniProt P07195); experiment: Inhibition of recombinant human LDHB using sodium pyruvate as substrate preincubated for 5 mins followed by diaphorase/resazurin addition and measured after 20 mins by fluorescence based assay
L-lactate dehydrogenase B chain (Homo sapiens), sequence (P07195 2-334 limits assumed): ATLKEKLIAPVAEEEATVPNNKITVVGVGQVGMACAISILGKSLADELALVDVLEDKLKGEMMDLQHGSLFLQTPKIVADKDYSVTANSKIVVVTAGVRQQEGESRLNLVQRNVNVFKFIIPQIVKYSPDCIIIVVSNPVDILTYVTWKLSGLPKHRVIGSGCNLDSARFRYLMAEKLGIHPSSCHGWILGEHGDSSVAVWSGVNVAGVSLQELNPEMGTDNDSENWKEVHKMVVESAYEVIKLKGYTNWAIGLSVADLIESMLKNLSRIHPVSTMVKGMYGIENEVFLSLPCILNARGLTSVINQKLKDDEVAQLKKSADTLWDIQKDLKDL

MIA PaCa-2 = experiment: Cytotoxicity against human MIA PaCa-2 cells assessed as reduction in cell viability after 48 hrs by CellTiter-Glo assay; format: functional, cell-based; settings: MIA PaCa-2, 48 h
[5] = molecular target: T1, L-lactate dehydrogenase A chain; experiment: Inhibition of LDHA in human A673 cells assessed as decrease in lactate production incubated for 2 hrs by lactate oxidase-coupled fluorescence based assay; format: cell-based

IC50 [1] [nM]	IC50 [2] [nM]	IC50 [3] [nM]	inhibition (Sus scrofa)	inhibition [4]	IC50 [5] [nM]	Compound	IC50 (A673) [nM]	IC50 (MIA PaCa-2) [nM]	IC50 ([5]; a673) [nM]
417	95	52	inactive	Active	547	Cc1ccc(C#Cc2cccc(-c3nn(-c4nc(C(=O)O)cs4)c(CCC4CC4)c3Cc3ccc(S(N)(=O)=O)c(F)c3)c2)o1	137	137	–
387	189	306	inactive	Active	434	NS(=O)(=O)c1ccc(Cc2c(-c3cccc(C#Cc4ccc(C5CC5)s4)c3)nn(-c3nc(C(=O)O)cs3)c2CCC2CC2)cc1F	–	265	–
1010	267	8	inactive	Active	1090	NS(=O)(=O)c1ccc(Cc2c(-c3ccc(F)c(C#CCN4CCCC4)c3)nn(-c3nc(C(=O)O)cs3)c2CC2CC2)cc1F	–	–	–
286	134	154	inactive	Active	345	NS(=O)(=O)c1ccc(Cc2c(-c3cccc(C#Cc4ccc(C(F)F)s4)c3)nn(-c3nc(C(=O)O)cs3)c2CC2CC2)cc1F	528	528	–
417	84	33	inactive	Active	364	Cc1cnc(C#Cc2cccc(-c3nn(-c4nc(C(=O)O)cs4)c(CCC4CC4)c3Cc3ccc(S(N)(=O)=O)c(F)c3)c2)s1	180	173	–
334	17800	24	inactive	Active	434	Cc1ncc(C#Cc2cccc(-c3nn(-c4nc(C(=O)O)cs4)c(CCC4CC4)c3Cc3ccc(S(N)(=O)=O)c(F)c3)c2)s1	218	218	–
450	119	12	inactive	Active	525	Cc1cnc(C#Cc2cccc(-c3nn(-c4nc(C(=O)O)cs4)c(CC4CC4)c3Cc3ccc(S(N)(=O)=O)c(F)c3)c2)o1	–	671	–
253	90	24	inactive	Active	300	Cc1nc(C#Cc2cccc(-c3nn(-c4nc(C(=O)O)cs4)c(CCC4CC4)c3Cc3ccc(S(N)(=O)=O)c(F)c3)c2)cs1	219	219	–
218	299	235	inactive	Active	161	Cc1cc(C#Cc2cccc(-c3nn(-c4nc(C(=O)O)cs4)c(CC4CC4)c3Cc3ccc(S(N)(=O)=O)c(F)c3)c2)c(C)s1	716	810	–
487	90	17	inactive	Active	527	Cc1cnc(C#Cc2cccc(-c3nn(-c4nc(C(=O)O)cs4)c(CC4CC4)c3Cc3ccc(S(N)(=O)=O)c(F)c3)c2)s1	309	360	–
470	112	14	inactive	Active	487	CCC#Cc1cc(-c2nn(-c3nc(C(=O)O)cs3)c(CC3CC3)c2Cc2ccc(S(N)(=O)=O)c(F)c2)ccc1F	716	662	–
337	113	434	inactive	Active	485	NS(=O)(=O)c1ccc(Cc2c(-c3cccc(C#Cc4ccc(C(F)(F)F)s4)c3)nn(-c3nc(C(=O)O)cs3)c2CC2CC2)cc1F	833	803	–
491	270	169	inactive	Active	333	NS(=O)(=O)c1ccc(Cc2c(-c3cccc(C#Cc4ccc(C5CCC5)s4)c3)nn(-c3nc(C(=O)O)cs3)c2CC2CC2)cc1F	–	905	–
417	119	101	inactive	Active	390	Cc1ccsc1C#Cc1cccc(-c2nn(-c3nc(C(=O)O)cs3)c(CC3CC3)c2Cc2ccc(S(N)(=O)=O)c(F)c2)c1	–	452	–
379	299	636	inactive	Active	572	NS(=O)(=O)c1ccc(Cc2c(-c3cccc(C#Cc4ccc(C5CCC5)s4)c3)nn(-c3nc(C(=O)O)cs3)c2CCC2CC2)cc1F	571	–	–
507	10600	713	inactive	Active	529	CC(C)(C)c1ccc(C#Cc2cc(-c3nn(-c4nc(C(=O)O)cs4)c(CC4CC4)c3Cc3ccc(S(N)(=O)=O)c(F)c3)ccc2F)s1	–	665	–

Second part, the compound before the results:

Compound	IC50 [1] [nM]	IC50 [2] [nM]	IC50 [3] [nM]	inhibition (Sus scrofa)	inhibition [4]	IC50 [5] [nM]	IC50 (A673) [nM]	IC50 (MIA PaCa-2) [nM]	IC50 ([5]; a673) [nM]
C#Cc1cc(-c2nn(-c3nc(C(=O)O)cs3)c(CC3CC3)c2Cc2ccc(S(N)(=O)=O)c(F)c2)ccc1F	660	253	9	inactive	Active	902	4350	4020	–
NS(=O)(=O)c1ccc(Cc2c(-c3ccc(F)c(C#CC(F)(F)F)c3)nn(-c3nc(C(=O)O)cs3)c2CC2CC2)cc1F	> 30000	14000	450	inactive	Active	> 30000	> 30000	> 30000	–
NS(=O)(=O)c1ccc(Cc2c(-c3cccc(-c4ccccc4)c3)nn(-c3nc(C(=O)O)cs3)c2C2CC2(F)F)cc1 (stereo not given)	4760	2530	36	inactive	Active	1860	24400	17700	–
NS(=O)(=O)c1ccc(Cc2c(-c3ccc(F)c(C#CC4CCNCC4)c3)nn(-c3nc(C(=O)O)cs3)c2CC2CC2)cc1F	8910	2580	15	inactive	Active	12200	–	17300	–
NS(=O)(=O)c1ccc(Cc2c(-c3cccc(-c4ccccc4)c3)nn(-c3nc(C(=O)O)cs3)c2C2(C(F)(F)F)CC2)cc1	12800	303	4100	inactive	Active	20200	> 30000	> 30000	–
NS(=O)(=O)c1ccc(Cc2c(-c3ccc(F)c(C#Cc4cccs4)c3)nn(-c3nc(C(=O)O)cs3)c2CC2CC2)cc1F	307	89	32	inactive	Active	438	265	268	–
CC(C)CC#Cc1cc(-c2nn(-c3nc(C(=O)O)cs3)c(CC3CC3)c2Cc2ccc(S(N)(=O)=O)c(F)c2)ccc1F	487	89	54	inactive	Active	284	935	909	–
CC#Cc1cccc(-c2nn(-c3nc(C(=O)O)cs3)c(CC3CC3)c2Cc2ccc(S(N)(=O)=O)c(F)c2)c1	525	150	9	inactive	Active	713	–	619	–
NS(=O)(=O)c1ccc(Cc2c(-c3cccc(-c4ccccc4)c3)nn(-c3nc(C(=O)O)cs3)c2CC2CC2)c(F)c1	6460	–	229	inactive	Active	4460	11500	5750	–
NS(=O)(=O)c1ccc(Cc2c(-c3ccc(F)c(C#CC4CCOC4)c3)nn(-c3nc(C(=O)O)cs3)c2CC2CC2)cc1F (stereo not given)	831	89	7	inactive	Active	–	973	–	1270
Cn1cncc1C#Cc1cc(-c2nn(-c3nc(C(=O)O)cs3)c(CC3CC3)c2Cc2ccc(S(N)(=O)=O)c(F)c2)ccc1F	1070	299	8	inactive	Active	1600	–	1390	–
NS(=O)(=O)c1ccc(Cc2c(-c3ccc(F)c(C#CCN4CCOCC4)c3)nn(-c3nc(C(=O)O)cs3)c2CC2CC2)cc1F	18900	5050	107	inactive	Active	15300	5830	–	–

— ChEMBL document CHEMBL4665801, “Pyrazole-Based Lactate Dehydrogenase Inhibitors with Optimized Cell Activity and Pharmacokinetic Properties” (J Med Chem, 2020)
